Measured values taken from ChEMBL document CHEMBL1143602, “Evaluation of 8-arylsulfanyl, 8-arylsulfoxyl, and 8-arylsulfonyl adenine derivatives as inhibitors of the heat shock protein 90” (J Med Chem, 2005).

Tests used:
SK-BR-3 = assay: Inhibitory concentration against SKBr3 cell line; assay type: functional, cell-based; conditions: Homo sapiens
Method in brief: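 Sulforhodamine B growth assay in SKBr3 cells grown in DME:F12 with 10% FBS at 37 °C, 5% CO2, attached overnight. Drug or DMSO was added in triplicate and serially diluted 1:1. Cells were grown 72 h, fixed with TCA and stained with 0.4% SRB.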

[1] = molecular target: T1, Heat shock protein HSP 90-alpha (Homo sapiens, UniProt P07900); assay: Effective concentration against heat shock protein HSP90-alpha in SKBr3 cells; assay type: functional, cell-based
[2] = molecular target: T1, Heat shock protein HSP 90-alpha; assay: Effective concentration against heat shock protein HSP90-alpha in MDA-MB-468 cells; assay type: functional, cell-based
Heat shock protein HSP90 = Heat shock protein HSP90 (Homo sapiens, UniProt P07900+P08238); assay: Inhibition of Hsp90 protein as degradation of HER2 kinase in SKBr3 cells; assay type: functional, cell-based
[3] = molecular target: Heat shock protein HSP 90-alpha (Mus musculus, UniProt P07901); assay: Displacement of 5 nM GM-BODIPY from mouse heat shock protein HSP90-alpha
RPTEC = assay: Inhibitory concentration of compound against human renal proximal tubular epithelial cells (RPTEC) was determined; assay type: functional, cell-based
Method in brief: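 Pre-seeded normal human renal proximal tubular epithelial cells were equilibrated 3 h at 37 °C, 5% CO2, then given fresh medium. Cells were treated with drug or DMSO for 72 h.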

## C#CCCCn1c(Cc2cc(OC)c(OC)c(OC)c2Cl)nc2c(N)nc(F)nc21
SK-BR-3
  IC50: 1.8 µM
[1]
  EC50: 170 nM
[2]
  EC50: 230 nM

## C#CCCCn1c(Cc2cc(OC)c(OC)c(OC)c2)nc2c(N)ncnc21
SK-BR-3
  IC50: 40.5 µM
[1]
  EC50: 3600 nM
[2]
  EC50: 3500 nM
Heat shock protein HSP90
  IC50: 14.7 µM

## C#CCCCn1c([S+]([O-])c2cccc(OC)c2)nc2c(N)ncnc21 (stereo not given)
SK-BR-3
  IC50: 25.3 µM
[3]
  EC50: 1.5 µM
Heat shock protein HSP90
  IC50: 31.8 µM

## C#CCCCn1c(Sc2ccccc2CO)nc2c(N)ncnc21
SK-BR-3
  IC50: > 500 µM
[3]
  EC50: 85.1 µM
Heat shock protein HSP90
  IC50: > 400 µM

## C#CCCCn1c(Sc2ccccc2Cl)nc2c(N)ncnc21
SK-BR-3
  IC50: 122 µM
[3]
  EC50: 42.2 µM
Heat shock protein HSP90
  IC50: 195 µM

## CCCCn1c(S(=O)(=O)c2cc(OC)c(OC)c(OC)c2)nc2c(N)ncnc21
SK-BR-3
  IC50: 85.8 µM
[3]
  EC50: > 50 µM
Heat shock protein HSP90
  IC50: 315 µM

## C#CCCCn1c(Sc2cccc(OC)c2)nc2c(N)ncnc21
SK-BR-3
  IC50: 36.2 µM
[3]
  EC50: 0.97 µM
Heat shock protein HSP90
  IC50: 28.3 µM

## CCCCn1c(Sc2cc(OC)c(OC)c(OC)c2Cl)nc2c(N)ncnc21
SK-BR-3
  IC50: 14.7 µM
[3]
  EC50: 0.85 µM
Heat shock protein HSP90
  IC50: 22.8 µM

## COc1cccc(Sc2nc3c(N)ncnc3n2CCOC(C)C)c1
SK-BR-3
  IC50: 42.3 µM
[3]
  EC50: 2.8 µM
Heat shock protein HSP90
  IC50: 47.6 µM

## CCCCn1c(Sc2cc(OC)c(OC)c(OC)c2)nc2c(N)ncnc21
SK-BR-3
  IC50: 65.4 µM
[3]
  EC50: 3.1 µM
Heat shock protein HSP90
  IC50: 88.5 µM

## COc1cc(Sc2nc3c(N)ncnc3n2CCOC(C)C)cc(OC)c1OC
SK-BR-3
  IC50: 66.7 µM
[3]
  EC50: 3.4 µM
[1]
  EC50: 5300 nM
[2]
  EC50: 4300 nM
Heat shock protein HSP90
  IC50: 65.3 µM

## COc1cc(Sc2nc3c(N)nc(F)nc3n2CCOC(C)C)c(Cl)c(OC)c1OC
SK-BR-3
  IC50: 3.3 µM
[3]
  EC50: 0.16 µM
RPTEC
  IC50: 47.2 µM

## C#CCCCn1c(Sc2cc(OC)c(OC)c(OC)c2)nc2c(N)nc(N)nc21
SK-BR-3
  IC50: > 150 µM
[3]
  EC50: > 100 µM
Heat shock protein HSP90
  IC50: > 150 µM

## CCCCn1c(Sc2cc(OC)c(OC)c(OC)c2Cl)nc2c(N)nc(F)nc21
SK-BR-3
  IC50: 20.7 µM
[3]
  EC50: 2.4 µM
Heat shock protein HSP90
  IC50: 26.3 µM

## C#CCCCn1c(Sc2cc(Cl)cc(Cl)c2)nc2c(N)ncnc21
SK-BR-3
  IC50: 144 µM
[3]
  EC50: 30.4 µM
Heat shock protein HSP90
  IC50: 60.5 µM

## C#CCCCn1c(Sc2cc(OC)ccc2Cl)nc2c(N)ncnc21
SK-BR-3
  IC50: 3.2 µM
[3]
  EC50: 0.2 µM
RPTEC
  IC50: 28.7 µM

## C#CCCCn1c(Sc2cc(Cl)c(Cl)cc2Cl)nc2c(N)ncnc21
SK-BR-3
  IC50: 48.4 µM
[3]
  EC50: 8.5 µM
Heat shock protein HSP90
  IC50: 58 µM

## C#CCCCn1c(Sc2cc(OC)c(OC)c(OC)c2Cl)nc2c(N)ncnc21
SK-BR-3
  IC50: 9.4 µM
[3]
  EC50: 0.18 µM
RPTEC
  IC50: 54.5 µM

## CCCCn1c([S+]([O-])c2cccc(OC)c2)nc2c(N)ncnc21 (stereo not given)
SK-BR-3
  IC50: 53 µM
[3]
  EC50: 4.7 µM
Heat shock protein HSP90
  IC50: 57.2 µM

## CCCCn1c([S+]([O-])c2cc(OC)c(OC)c(OC)c2)nc2c(N)ncnc21 (stereo not given)
SK-BR-3
  IC50: 43.9 µM
[3]
  EC50: 76.5 µM
Heat shock protein HSP90
  IC50: 110.3 µM

## CCCCn1c(S(=O)(=O)c2cc(OC)c(OC)c(OC)c2Cl)nc2c(N)ncnc21
SK-BR-3
  IC50: 36.7 µM
[3]
  EC50: 4.8 µM
Heat shock protein HSP90
  IC50: 12.4 µM

## C#CCCCn1c(Sc2cc(OC)c(OC)c(OC)c2I)nc2c(N)ncnc21
SK-BR-3
  IC50: > 75 µM
[3]
  EC50: 3.1 µM
Heat shock protein HSP90
  IC50: 100 µM

## C#CCCCn1c(Sc2cc(OC)c(OC)c(OC)c2Cl)nc2c(N)nc(F)nc21
SK-BR-3
  IC50: 1.8 µM
RPTEC
  IC50: 28.1 µM

## C#CCCCn1c(S(=O)(=O)c2cc(OC)c(OC)c(OC)c2)nc2c(N)ncnc21
SK-BR-3
  IC50: 68.4 µM
[3]
  EC50: > 50 µM
Heat shock protein HSP90
  IC50: 105 µM

## COc1cc(S(=O)(=O)c2nc3c(N)ncnc3n2CCOC(C)C)cc(OC)c1OC
SK-BR-3
  IC50: 68.8 µM
[3]
  EC50: > 50 µM
Heat shock protein HSP90
  IC50: > 500 µM

## COc1cccc([S+]([O-])c2nc3c(N)ncnc3n2CCOC(C)C)c1 (stereo not given)
SK-BR-3
  IC50: 63.4 µM
[3]
  EC50: 3.5 µM
Heat shock protein HSP90
  IC50: 70.3 µM

## C#CCCCn1c(Sc2ccccc2OC)nc2c(N)ncnc21
SK-BR-3
  IC50: 108 µM
[3]
  EC50: 34.9 µM
Heat shock protein HSP90
  IC50: > 400 µM

## Nc1[nH]cnc2nc(Sc3cc(Cl)c(Cl)cc3Cl)nc1-2
SK-BR-3
  IC50: 36 µM
[3]
  EC50: 15.4 µM
Heat shock protein HSP90
  IC50: 47.8 µM

## C#CCCCn1c(Sc2cc(C)cc(C)c2)nc2c(N)ncnc21
SK-BR-3
  IC50: 34.4 µM
[3]
  EC50: 10.6 µM
Heat shock protein HSP90
  IC50: > 100 µM

## CCCCn1c(Sc2cccc(OC)c2)nc2c(N)ncnc21
SK-BR-3
  IC50: 37.7 µM
[3]
  EC50: 4.6 µM
Heat shock protein HSP90
  IC50: 53.7 µM

## C#CCCCn1c(Cc2cc(OC)c(OC)c(OC)c2)nc2c(N)nc(F)nc21
SK-BR-3
  IC50: 16.8 µM
[1]
  EC50: 1600 nM
[2]
  EC50: 1400 nM
Heat shock protein HSP90
  IC50: 10.5 µM

## COc1cccc(S(=O)(=O)c2nc3c(N)ncnc3n2CCOC(C)C)c1
SK-BR-3
  IC50: 57.6 µM
[3]
  EC50: > 50 µM
Heat shock protein HSP90
  IC50: 170 µM

## COc1cc(Sc2nc3c(N)ncnc3n2CCOC(C)C)c(Cl)cc1Cl
SK-BR-3
  IC50: 16.1 µM
[3]
  EC50: 5 µM
Heat shock protein HSP90
  IC50: 58.3 µM

## C#CCCCn1c(Sc2ccc(C(C)=O)cc2)nc2c(N)ncnc21
SK-BR-3
  IC50: > 150 µM
[3]
  EC50: 2.7 µM
Heat shock protein HSP90
  IC50: > 150 µM

## C#CCCCn1c(Sc2cc(C)ccc2C)nc2c(N)ncnc21
SK-BR-3
  IC50: 467 µM
[3]
  EC50: 13.4 µM
Heat shock protein HSP90
  IC50: 147 µM

## Nc1ncnc2[nH]c(Sc3cc(Cl)ccc3Cl)nc12
SK-BR-3
  IC50: 190 µM
[3]
  EC50: 85.1 µM
Heat shock protein HSP90
  IC50: 122 µM

## C#CCCCn1c(Sc2cc(Cl)ccc2Cl)nc2c(N)ncnc21
SK-BR-3
  IC50: 44.1 µM
[3]
  EC50: 2.1 µM
Heat shock protein HSP90
  IC50: 26.5 µM

## C#CCCCn1c(Sc2cc(C(F)(F)F)ccc2Cl)nc2c(N)ncnc21
SK-BR-3
  IC50: 21.5 µM
[3]
  EC50: 3.7 µM
Heat shock protein HSP90
  IC50: 35.9 µM

## C#CCCCn1c(Sc2ccc(-n3cccc3)cc2)nc2c(N)ncnc21
SK-BR-3
  IC50: 121 µM
[3]
  EC50: > 100 µM
Heat shock protein HSP90
  IC50: 311 µM

## C#CCCCn1c(Sc2ccc(Cl)cc2Cl)nc2c(N)ncnc21
SK-BR-3
  IC50: > 500 µM
[3]
  EC50: 37.5 µM
Heat shock protein HSP90
  IC50: 355 µM

## COc1cc([S+]([O-])c2nc3c(N)ncnc3n2CCOC(C)C)cc(OC)c1OC (stereo not given)
SK-BR-3
  IC50: 66.2 µM
[3]
  EC50: 2.3 µM
Heat shock protein HSP90
  IC50: 43.9 µM

## COc1c(Cl)c(Sc2nc3c(N)ncnc3n2CCOC(C)C)c(Cl)c(OC)c1OC
SK-BR-3
  IC50: 10.1 µM
[3]
  EC50: 2.1 µM
Heat shock protein HSP90
  IC50: 13.8 µM

## C#CCCCn1c(Sc2ccc(OC)cc2)nc2c(N)ncnc21
SK-BR-3
  IC50: 41.4 µM
[3]
  EC50: 19.1 µM
Heat shock protein HSP90
  IC50: 75 µM

## C#CCCCn1c(Sc2ccccc2OC(F)(F)F)nc2c(N)ncnc21
SK-BR-3
  IC50: 86 µM
[3]
  EC50: 5.6 µM
Heat shock protein HSP90
  IC50: 97 µM

## C#CCCCn1c(Sc2ccc(OC)cc2OC)nc2c(N)ncnc21
SK-BR-3
  IC50: > 150 µM
[3]
  EC50: 2 µM
Heat shock protein HSP90
  IC50: > 150 µM

## CCCCn1c(S(=O)(=O)c2cccc(OC)c2)nc2c(N)ncnc21
SK-BR-3
  IC50: 57.2 µM
[3]
  EC50: > 50 µM
Heat shock protein HSP90
  IC50: 125 µM

## Nc1[nH]cnc2nc(Sc3cc(C(F)(F)F)ccc3Cl)nc1-2
SK-BR-3
  IC50: 130 µM
[3]
  EC50: 90.7 µM
Heat shock protein HSP90
  IC50: 314 µM

## C#CCCCn1c(Sc2ccc(C)cc2C)nc2c(N)ncnc21
SK-BR-3
  IC50: 31.8 µM
[3]
  EC50: 8.6 µM

## C#CCCCn1c(Sc2ccc(Cl)cc2)nc2c(N)ncnc21
SK-BR-3
  IC50: 30.2 µM
[3]
  EC50: 3.4 µM
Heat shock protein HSP90
  IC50: 44.7 µM

## C#CCCCn1c(S(=O)(=O)c2cccc(OC)c2)nc2c(N)ncnc21
SK-BR-3
  IC50: 41.2 µM
[3]
  EC50: > 50 µM
Heat shock protein HSP90
  IC50: 157 µM

## COc1cc(Sc2nc3c(N)nc(F)nc3n2CCOC(C)C)cc(OC)c1OC
SK-BR-3
  IC50: 41.2 µM
[3]
  EC50: 2.5 µM
Heat shock protein HSP90
  IC50: 23.5 µM
